SENP8 block-1 – inhibitors of human SENP8 protease | Q96LD8 | recombinant SENP8, Nedd8 substrate fluorescence | inhibition, % at 20 µM | hit rate 0.64% among 360,000 | AID 602440; in the data active means inhibition mostly above about 40%, no sharp cut-off; inactive means mostly below about 27%
SENP6 inh – inhibitors of human SENP6 protease. inhibition, % at 10 µM. AID 2599. hit rate 1.8% among 330,000. Recombinant SENP6 catalytic domain, aminoluciferin luminescence;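 active means inhibition above about 50% at the single tested dose, limit read from the data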
Target sequence (Q9GZR1 628-1112 limits assumed): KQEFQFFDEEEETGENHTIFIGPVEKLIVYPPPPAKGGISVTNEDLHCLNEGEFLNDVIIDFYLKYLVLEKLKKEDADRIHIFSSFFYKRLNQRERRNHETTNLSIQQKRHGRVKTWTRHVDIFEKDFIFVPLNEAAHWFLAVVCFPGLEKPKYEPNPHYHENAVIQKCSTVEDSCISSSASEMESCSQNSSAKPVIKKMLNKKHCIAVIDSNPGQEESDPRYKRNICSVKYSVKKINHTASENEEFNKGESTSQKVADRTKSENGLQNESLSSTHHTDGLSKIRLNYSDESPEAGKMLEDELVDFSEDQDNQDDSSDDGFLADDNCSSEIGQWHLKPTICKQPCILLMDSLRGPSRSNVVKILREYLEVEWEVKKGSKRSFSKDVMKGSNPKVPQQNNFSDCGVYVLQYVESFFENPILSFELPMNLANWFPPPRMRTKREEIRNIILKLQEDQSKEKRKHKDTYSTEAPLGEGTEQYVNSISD
SENP1 FRET inh – inhibitors of human SENP1 SUMO protease catalytic domain. Q9P0U3. recombinant SENP1 catalytic domain, CyPet-SUMO1-YPet FRET cleavage. inhibition, % at 10 µM. hit rate 0.21% among 360,000;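 active means inhibition at least 30% at 10 µM, raw YFP signal under a set limit, fluorescence ratio 0.5 to 1.5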
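Assay system: hSENP1 catalytic domain, recombinant. Amount: SENP1 enzyme, 20 pM final. Schedule: 50 min reaction, RT, dark. Technique: FRET, CFP and YFP emission. Control set: no-enzyme wells low, DMSO-plus-enzyme wells high control.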
SENP8 block-2 – blocks the human protease SENP8; purified SENP8, Z-RLRGG-aminoluciferin cleavage, luminescence; inhibition, % at 10 µM; hit rate 1.2% among 330,000; AID 2540; in the data active means inhibition above about 50%
SENP7 block – inhibitors of human SENP7 protease | inhibition, % at 5 µM | hit rate 1.5% among 330,000 | recombinant SENP7, Z-RLRGG-aminoluciferin luminescence, 40 min;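 active means inhibition above about 50% at the single test dose, limit read from the data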
SENP8 confirm – confirmation of human SENP8 protease inhibitors. shares compounds with SENP7 block. Recombinant SENP8, Z-RLRGG-aminoluciferin luminescence, 60 min. inhibition, % at 12.5 µM. hit rate 40% among 6,200. AID 488912;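 active means mean inhibition across replicates above about 50%, limit read from the data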
SENP6 confirm – human SENP6 inhibition, confirmed | shares compounds with SENP7 block | inhibition, % at 12.5 µM | hit rate 58% among 6,200 | recombinant SENP6, Z-RLRGG-aminoluciferin luminescence
SENP7 conf – confirmation of human SENP7 protease inhibitors | shares compounds with SENP7 block | recombinant SENP7, Z-RLRGG-aminoluciferin luminescence, 40 min | inhibition, % at 12.5 µM | hit rate 69% among 6,200 | AID 488917
Casp3 SENP sel – caspase-3 inhibition (SENP selectivity assay); shares compounds with SENP7 block; AID 488918; purified caspase-3, Z-DEVD-aminoluciferin luminescence, 60 min; inhibition, % at 12.5 µM; hit rate 60% among 6,200;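 active means mean inhibition above about 50%, limit read from the data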
SENP luc ctr – counter-screen for SENP inhibitors: luminescence interference; shares compounds with SENP7 block; Pre-incubated SENP8/Z-RLRGG-aminoluciferin, luciferase luminescence interference; inhibition, % at 12.5 µM; hit rate 39% among 6,200;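 active means mean inhibition above about 50% when retested at one dose, limit read from the data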
Large screens that a line does not name were inactive (follow-up assays come after a bar, where shown). An excerpt weighted towards active compounds, which were near 2.5% of everything screened.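 How the source made its calls, unless noted: active means mean inhibition above about 50% in the one-dose retest (limit read from the data); inactive means the rest.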

CC1=CC(=C(C#N)c2nc3ccccc3s2)C=C(C)N1CC1CCCO1 (centres undefined)	SENP6 inh 82 | SENP8 confirm inactive | SENP6 confirm inactive | SENP7 conf inactive | Casp3 SENP sel inactive | SENP luc ctr inactive
CC(=O)OC(C)[C@H]1CC[C@H]2[C@@H]3CC[C@H]4C[C@@H](OC(C)=O)CC[C@]4(C)C3=CC[C@]12C (some centres undefined)	none
Clc1ccccc1-c1nc(-c2ccccc2)n[nH]1	SENP6 inh 73.9, SENP8 block-2 53.2, SENP7 block 73.9 | SENP8 confirm inactive | SENP6 confirm 56.7 | SENP7 conf 84.8 | Casp3 SENP sel 62.4 | SENP luc ctr 66.2
CCOc1ccc(-c2cn(-c3ccccc3OC)c(=S)[nH]2)cc1	none
COc1ccc2c(c1OC)C(=O)N(c1ccc(C)cc1)C2	none
COc1cccc(OCc2nc3c4cnn(-c5ccccc5)c4ncn3n2)c1	SENP7 block 73.2 | SENP8 confirm inactive | SENP6 confirm inactive | SENP7 conf inactive | Casp3 SENP sel inactive | SENP luc ctr inactive
OC(CNCc1ccccc1)Cn1ccc2ccccc21 (centres undefined)	none
Cn1nnc2cc(NC(=O)Nc3ccccc3F)ccc21	none (no result: SENP6 inh, SENP8 block-2, SENP7 block)
CCN(CC)c1nc(N)c2c(N)nc(OC)cc2c1C#N	SENP6 inh 76.4, SENP8 block-2 51.5 | SENP8 confirm inactive | SENP6 confirm inactive | SENP7 conf inactive | Casp3 SENP sel inactive | SENP luc ctr inactive
COC(=O)C1=C(C)N(c2ccc(Cl)c(Cl)c2)C(=O)C1	none
Cc1ccc(NC(=O)CN2CCN(C)CC2)cc1Br	none
O=C(Nc1ccc(Br)cc1)c1cc2ccccn2n1	SENP8 block-2 70.5, SENP7 block 64.0 | SENP8 confirm inactive | SENP6 confirm inactive | SENP7 conf 87.5 | Casp3 SENP sel 64.9 | SENP luc ctr inactive
Cc1ccnc(N/C=C/C(=O)c2ccc(Br)cc2)c1	SENP6 inh 88, SENP8 block-2 87, SENP7 block 96 | SENP8 confirm inactive | SENP6 confirm inactive | SENP7 conf 60 | Casp3 SENP sel 54 | SENP luc ctr inactive
COC(=O)C1=C[C@@H](C(=O)OC)[C@@H]2C3=C(C(=O)C2(C)C)[C@H](c2ccccc2)[C@@H]2C(=O)N(C)C(=O)[C@@H]2[C@@H]3C1	none
O=c1c2cc([N+](=O)[O-])cc([N+](=O)[O-])c2[nH]n1-c1ccccc1	SENP6 inh 64.5 | SENP8 confirm 54.9 | SENP6 confirm 50.6 | SENP7 conf 78.9 | Casp3 SENP sel 71.3 | SENP luc ctr 73.0
CN=c1scc(-c2ccco2)n1/N=C/c1ccc(O)c(O)c1	SENP6 inh 68, SENP8 block-2 56 | SENP8 confirm 59 | SENP6 confirm 63 | SENP7 conf 86 | Casp3 SENP sel inactive | SENP luc ctr 62
CCOc1cc(-c2ccccc2)nc2c1CN(S(=O)(=O)c1ccc(C)cc1)C(c1cccc(Cl)c1)C2 (centres undefined)	none (no result: SENP6 inh, SENP8 block-2, SENP7 block)
CCOc1ccc2c(c1)C(C)=CC(C)(C)N2S(=O)(=O)c1ccc(F)cc1	none
O=C(Nc1ccc2c(c1)OCO2)Nc1ccc2c(c1)OCO2	none
Cc1ccc(NC(=S)c2nc3ccccc3[nH]2)cc1	SENP6 inh 78.9, SENP8 block-2 56.9, SENP7 block 55.3 | SENP8 confirm 71.0 | SENP6 confirm 78.4 | SENP7 conf 94.9 | Casp3 SENP sel 60.5 | SENP luc ctr inactive
Cc1nc2cc(-c3ccc(Br)cc3)[nH]n2c(=O)c1Cl	SENP6 inh 82, SENP8 block-2 75 | SENP8 confirm inactive | SENP6 confirm inactive | SENP7 conf inactive | Casp3 SENP sel inactive | SENP luc ctr inactive
Cc1ccc(N/C=C/C(=O)c2ccccc2)cc1Br	SENP6 inh 63, SENP7 block 83 | SENP8 confirm inactive | SENP6 confirm inactive | SENP7 conf inactive | Casp3 SENP sel inactive | SENP luc ctr inactive
CC(=O)OC1=C(O)C(=O)c2ccccc2C1=O	none (no result: SENP8 block-1, SENP1 FRET inh)
O=C(O)c1cccc(NC(=S)N/N=C/c2ccccn2)c1	SENP8 block-2 62, SENP7 block 77 | SENP8 confirm 77 | SENP6 confirm 76 | SENP7 conf 95 | Casp3 SENP sel inactive | SENP luc ctr 75
CSC1=NSC2=NC(=O)/C(=C\c3ccc(OC(=O)c4ccco4)cc3)C(=N)N12	SENP6 inh 89, SENP8 block-2 91 | SENP8 confirm 90 | SENP6 confirm 90 | SENP7 conf 96 | Casp3 SENP sel 90 | SENP luc ctr inactive
CCOc1cccc(-c2nc3cc(C)ccc3o2)c1	SENP6 inh 79 | SENP8 confirm inactive | SENP6 confirm inactive | SENP7 conf 83 | Casp3 SENP sel inactive | SENP luc ctr inactive
CCN1C(=C(C#N)C#N)C=Cc2ccccc21	none
Cc1ccc(C)c(NC(=O)C(C)N2C(=O)c3ccccc3C2=O)c1 (centres undefined)	none
O=c1[nH]c2ccccc2nc1-c1nnnn1Cc1ccccc1	none (no result: SENP6 inh, SENP8 block-2, SENP7 block)
CSc1ccccc1NC(=O)Nc1cccc(Cl)c1	SENP6 inh 82.9, SENP8 block-2 67.0, SENP7 block 80.1 | SENP8 confirm 83.3 | SENP6 confirm 79.6 | SENP7 conf 95.4 | Casp3 SENP sel 53.0 | SENP luc ctr 73.4
COC(=O)c1[nH]c2ccccc2c1NC(=O)Oc1ccccc1	none
O=C(/C=C/Nc1cccc(C(F)(F)F)c1)c1ccco1	none
O=C(c1ccccc1-c1nc(-c2ccc(F)cc2)no1)N1CCCC1	none
COc1ccc(/C=C2\Oc3ccccc3C2=O)cc1	SENP6 inh 93, SENP8 block-2 92, SENP7 block 97 | SENP8 confirm inactive | SENP6 confirm 94 | SENP7 conf 101 | Casp3 SENP sel 94 | SENP luc ctr 88
O=C(/C=C/Nc1ccccc1F)c1ccc(Br)cc1	none (no result: SENP6 inh, SENP8 block-2, SENP7 block)
Cc1c(C(C)(C)C)sc(=NC(=O)c2ccccc2O)n1C	SENP6 inh 63, SENP8 block-2 60, SENP7 block 72 | SENP8 confirm inactive | SENP6 confirm inactive | SENP7 conf inactive | Casp3 SENP sel inactive | SENP luc ctr inactive
CC(C)Cc1nnc(NC(=O)c2ccc(N3CCCC3=O)cc2)s1	none
NC(=O)c1ccccc1OCc1nc2ccccc2s1	none
CC(=O)c1sc(NC(=O)c2ccccc2C)nc1C	SENP6 inh 79, SENP8 block-2 67, SENP7 block 82 | SENP8 confirm inactive | SENP6 confirm 67 | SENP7 conf 93 | Casp3 SENP sel 90 | SENP luc ctr 52

From PubChem BioAssay
